{"data": "Experimental data from different studies", "target": "Calcium/calmodulin-dependent protein kinase type II subunit gamma (CAMK2G, Homo sapiens, UniProt Q13555)", "note": "Protocols differ between the studies behind these lines."}
{"SMILES": "CN(C)c1ncnc(-c2ccc3nc(Nc4cc(CN5CCN(C(=O)CC(F)(F)F)CC5)ccn4)[nH]c3c2)c1Cl", "assay": "cell-free assay, competition with immobilised ligand", "setting": "1 µM", "endpoint": "remaining binding", "result": "100%"}
{"SMILES": "COc1cc(Cl)c(C(=O)N[C@@H](CN[C@H]2CC[C@@H](N)CC2)Cc2ccc(C#N)cc2)cc1-c1ccc(CN[C@H](C)c2ccc(C)cc2)o1", "assay": "enzyme activity, inhibitor", "setting": "1 µM", "endpoint": "remaining activity", "result": "87%"}
{"SMILES": "CC/C(=N\\NC(=O)NCc1cccc(O)c1)c1ccc(O)c(C)c1O", "assay": "enzyme activity, inhibitor", "setting": "0.1 µM", "endpoint": "inhibition", "result": "-5.1%"}
{"SMILES": "O=C1NC(=O)c2cc(Nc3ccc(F)cc3)c(Nc3ccc(F)cc3)cc21", "assay": "cell-free assay", "setting": "0.5 µM", "endpoint": "remaining signal", "result": "101%"}
{"SMILES": "CC(C)(C)c1nc2c(s1)c1nc(N)ncc1c1ccc(NS(=O)(=O)c3c(F)cccc3F)c(F)c12", "assay": "enzyme activity, inhibitor, radiometric", "setting": "1 µM", "endpoint": "remaining activity", "result": "118%"}
{"SMILES": "CCCS(=O)(=O)Nc1ccc(F)c(C(=O)c2c[nH]c3ncc(-c4ccc(Cl)cc4)cc23)c1F", "assay": "enzyme activity, inhibitor", "setting": "1 µM", "endpoint": "inhibition", "result": "< 10%"}
{"SMILES": "COc1ccc2c(O[C@@H]3C[C@H]4C(=O)N[C@]5(C(=O)O)CC5/C=C\\CCCCC[C@H](NC(=O)OC5CCCC5)C(=O)N4C3)cc(-c3csc(NC(=O)C(C)C)n3)nc2c1C (some centres unmarked)", "assay": "cell-free assay, competition with immobilised ligand", "setting": "1 µM", "endpoint": "remaining binding", "result": "100%"}
{"SMILES": "Cc1cnc(NC2CCOCC2)nc1-n1cnc(C(=O)NC(CN)c2cc(F)cc(Cl)c2)c1 (centres unmarked)", "assay": "enzyme activity, inhibitor, radiometric", "setting": "1 µM", "endpoint": "remaining activity", "result": "88%"}
{"SMILES": "O=C(Nc1cnn(-c2csc(C(=O)NC3COC3)c2)c1)Nc1ccccc1Cl", "assay": "enzyme activity, inhibitor", "setting": "5 µM", "endpoint": "remaining activity", "result": "96.4%"}
{"SMILES": "Cc1ccc(NC(=O)c2ccc(C)c(C(F)(F)F)c2)cc1C#Cc1nn(C2CCC(O)CC2)c2ncnc(N)c12 (centres unmarked)", "assay": "cell-free assay", "setting": "10 µM", "endpoint": "remaining signal", "result": "90%"}
{"SMILES": "CN([C@@H]1CCc2c(CC(=O)O)c3cc(S(C)(=O)=O)ccc3n2C1)S(=O)(=O)c1ccc(F)cc1", "assay": "cell-free assay, competition with immobilised ligand", "setting": "1 µM", "endpoint": "remaining binding", "result": "100%"}
{"SMILES": "CN1CC(Oc2cnc(C#N)cc2-c2ccn3nc(NC(=O)C4CC4)cc3c2)C1", "assay": "enzyme activity, inhibitor", "setting": "1 µM", "endpoint": "inhibition", "result": "10%"}
{"SMILES": "CNC(=O)c1cc(Oc2ccc(NC(=O)Nc3ccc(Cl)c(C(F)(F)F)c3)cc2)ccn1", "assay": "cell-free assay", "setting": "0.3 µM", "endpoint": "inhibition", "result": "51%"}
{"SMILES": "Cc1sc(C(=O)NC2COC2)cc1-n1cc(NC(=O)Nc2c(F)cccc2Cl)cn1", "assay": "enzyme activity, inhibitor", "setting": "10 µM", "endpoint": "remaining activity", "result": "102%"}
{"SMILES": "O=C1CCc2cc(Nc3cc(OC4CCOCC4)c([N+](=O)[O-])cc3Cl)ccc2N1", "assay": "cell-free assay, competition with immobilised ligand", "setting": "1 µM", "endpoint": "remaining binding", "result": "100%"}
{"SMILES": "Nc1ncnc2occ(-c3ccc(NC(=O)Nc4cc(C(F)(F)F)ccc4F)cc3)c12", "assay": "cell-free assay", "setting": "20 µM", "endpoint": "remaining signal", "result": "71%"}
{"SMILES": "O=C(NC[C@@H]1[C@H]2CN(C(=O)OCc3cc(C(F)(F)F)cc(C(F)(F)F)c3)C[C@@H]12)c1ccc2[nH]nnc2c1", "assay": "cell-free assay, competition with immobilised ligand", "setting": "1 µM", "endpoint": "remaining binding", "result": "85%"}
{"SMILES": "C[C@@H]1CCN(C(=O)CC#N)C[C@@H]1N(C)c1ncnc2[nH]ccc12", "assay": "cell-free assay", "setting": "0.5 µM", "endpoint": "remaining signal", "result": "127%"}
{"SMILES": "C[C@@H]1CN(c2cc(-c3nn(C)c4ccc(OC5(C)CC5)cc34)ncn2)C[C@H](C)O1", "assay": "cell-free assay, competition with immobilised ligand", "setting": "1 µM", "endpoint": "remaining binding", "result": "90%"}
{"SMILES": "CCCOc1ccc(OC)c(F)c1C(=O)c1ccc(C(=O)N[C@@H]2CNC[C@H]2NC(=O)c2ccc3[nH]ncc3c2)cc1", "assay": "enzyme activity, inhibitor", "setting": "10 µM", "endpoint": "remaining activity", "result": "79%"}
